The text below walks through data of ChEMBL document CHEMBL1154927, “Photooxidation and Phototoxicity of pi-extended squaraines” (J Med Chem, 2010).

Activity calls are given as the source filed them. The calls are words filed in the database; no cut-off is given here.

Series [1] concerns HeLa. As to the kind of experiment: Photocytotoxicity against human HeLa cells assessed as apoptotic cells at 9.6 uM for 3 hrs followed by 15 J/mc2 irradiation by annexin V/propidium iodide staining-based FACS flow cytometry (Rvb=1.3%). Format: functional. Background: In flow cytometry, cells or beads pass a laser one at a time.
For series [2], the system named is HeLa. As to the kind of experiment: Cellular uptake in human HeLa cells assessed as localization to cytoplasm at 8 uM after 4 hrs by confocal laser microscopy. Format: ADME, cell-based. Put shortly:
(§1)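 HeLa cells seeded (2 × 10^5) on coverslips, treated 24 h later with squaraine for 3 h (figure legend states 4 h), then irradiated with a metal halogen white lamp at 15 J/cm2. Cells were fixed with PFA, permeabilized with Triton X-100 (0.1% in PBS) and nuclei stained with Hoechst. Localization was imaged by confocal laser microscopy.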

Series [3] relates to HeLa. Description: Photocytotoxicity against human HeLa cells assessed as induction of lipid peroxidation-mediated malondialdehyde production at 9.6 uM for 3 hrs followed by 15 J/mc2 irradiation by TBARS assay relative to untreated control. Format: functional.
The subject of series [4] is HeLa. As to the kind of experiment: Photocytotoxicity against human HeLa cells assessed as necrotic cells at 9.6 uM for 3 hrs followed by 15 J/mc2 measured 72 hrs irradiation by propidium iodide staining. Format: functional, cell-based. In short, it runs like this: (§2)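 HeLa cells (2.5 × 10^5, six-well) were treated with squaraine the next day and photoactivated. The medium was then replaced with fresh medium containing Hoechst and PI (both 2 μg/mL). Living cells were time-lapse imaged at 37 °C, 5% CO2 over 72 h, with necrotic (PI-red, swollen) and apoptotic (shrinkage, blebbing, apoptotic bodies) morphology scored. Controls had no squaraine.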

For series [5], the system named is HeLa. Description: Induction of apoptosis in human HeLa cells assessed as caspase 3/7 activation at 9.6 uM for 3 hrs followed by 15 J/mc2. Format: functional, cell-based. In short, it runs like this: (§3)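 HeLa cells (5000/well) were incubated 3 h with squaraine and irradiated at 15 J/cm2. Caspase-3/7 activity was measured 2.5, 16 and 22 h after light using a homogeneous fluorogenic reagent (substrate 1:100 in buffer, 1:1 with sample), with ex 485/em 530 nm. Values are means ± SDs of at least two independent experiments.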

Series [6] relates to MCF7. As to the kind of experiment: Photocytotoxicity against human MCF7 cells assessed as induction of lipid peroxidation-mediated malondialdehyde production at 1.8 uM for 3 hrs followed by 15 J/mc2 irradiation by TBARS assay relative to untreated control. Format: functional, cell-based.
The test system of series [7] is HeLa. As to the kind of experiment: Induction of apoptosis in human HeLa cells assessed as apoptotic bodies at 9.6 uM for 3 hrs followed by 15 J/mc2 measured 72 hrs irradiation by propidium iodide staining. Format: functional, cell-based. Put shortly:
as §2

For series [8], the system named is HeLa. As to the kind of experiment: Cellular uptake in human HeLa cells assessed as localization to nucleus at 8 uM after 4 hrs by confocal laser microscopy. Format: ADME, cell-based. In short, it runs like this: as §1
The subject of series [9] is HeLa. As to the kind of experiment: Photocytotoxicity against human HeLa cells assessed as necrotic cells at 9.6 uM for 3 hrs followed by 15 J/mc2 irradiation by annexin V/propidium iodide staining-based FACS flow cytometry (Rvb=1.0%). Format: functional.
For series [10], the system named is MCF7. Description: Photocytotoxicity against human MCF7 cells assessed as induction of lipid peroxidation-mediated malondialdehyde production at 9.6 uM for 3 hrs followed by 15 J/mc2 irradiation by TBARS assay relative to untreated control. Format: functional, cell-based.
Series [11] concerns HeLa. As to the kind of experiment: Photocytotoxicity against human HeLa cells assessed as cell growth arrest at 9.6 uM for 3 hrs followed by 15 J/mc2 irradiation measured 72 hrs after irradiation by resazurin proliferation assay. Format: functional, cell-based. In short, it runs like this:
(§4)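 HeLa cells were given squaraine, irradiated with light (15 J/cm2), and followed for up to 72 h after light treatment for proliferation. Controls were cells treated only with light.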
(In general: Resazurin is reduced to fluorescent resorufin, in cell work by metabolically active cells.)

The test system of series [12] is HeLa. Description: Photocytotoxicity against human HeLa cells assessed as necrotic cells at 1.5 uM for 3 hrs followed by 15 J/mc2 irradiation by annexin V/propidium iodide staining-based FACS flow cytometry (Rvb=1.0%). Format: functional.
Series [13] concerns HeLa. Description: Cytotoxicity against human HeLa cells under dark condition at 5 uM after 24 hrs by resazurin proliferation assay. Format: cell-based. In short, it runs like this: (§5)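 Cells were seeded to reach plateau growth: HeLa and B78-H1 at 5000, HepG2 and MCF-7 at 7000 cells/well. They were exposed to increasing squaraine concentrations in the dark, with compound from DMSO diluted in medium (final DMSO <0.2%). Viability was measured by resazurin fluorescence as RFU treated/RFU untreated × 100. Values are means ± SDs of three independent experiments.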

The nature of series [14]: Photocytotoxicity against mouse B78H1 cells treated for 3 hrs followed by 15 J/mc2 irradiation measured 24 hrs after irradiation by resazurin proliferation assay. Format: functional. Put shortly: (§6)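 Cells were seeded to reach plateau growth: HeLa and B78-H1 at 5000, HepG2 and MCF-7 at 7000 cells/well. They were incubated 3 h with increasing squaraine concentrations (DMSO stock, final DMSO <0.2%, DMSO-matched control), then irradiated 30 min with a metal halogen lamp (15 J/cm2). Resazurin proliferation was read 24 h later as % of untreated fluorescence. IC50 was estimated from dose-response plots; means ± SDs of three independent experiments.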

The subject of series [15] is HeLa. As to the kind of experiment: Photocytotoxicity against human HeLa cells assessed as necrotic cells at 1.5 uM for 3 hrs followed by 15 J/mc2 measured 72 hrs irradiation by propidium iodide staining. Format: functional, cell-based. In short, it runs like this:
as §2

Series [16] deals with HeLa. As to the kind of experiment: Photocytotoxicity against human HeLa cells treated for 3 hrs followed by 15 J/mc2 irradiation measured 24 hrs after irradiation by resazurin proliferation assay. Format: functional. Put shortly: as §6
Series [17] concerns HeLa. Description: Induction of apoptosis in human HeLa cells assessed as apoptotic bodies at 1.5 uM for 3 hrs followed by 15 J/mc2 measured 72 hrs irradiation by propidium iodide staining. Format: functional, cell-based. In short, it runs like this: as §2
For series [18], the system named is MCF7. As to the kind of experiment: Photocytotoxicity against human MCF7 cells treated for 3 hrs followed by 15 J/mc2 irradiation measured 24 hrs after irradiation by resazurin proliferation assay. Format: functional. In short, it runs like this: as §6
Series [19] deals with Mus musculus. As to the kind of experiment: Toxicity in C57BL/6 mouse bearing mouse B78H1 cells assessed as behavioral changes at 3 umol/kg, iv measured for 1 week. The following applies: in vivo, 168 h. Format: organism-based. Put shortly:
(§7)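 Squaraine given to mice at 3 μmol/kg (the dose used for PDT experiments), formulated in small unilamellar dioleoylphosphatidylcholine liposomes and injected.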

The nature of series [20]: Cytotoxicity against mouse B78H1 cells under dark condition at 5 uM after 24 hrs by resazurin proliferation assay. Format: cell-based. Conditions: b78h1, 24 h. Put shortly: as §5
The test system of series [21] is HeLa. Description: Photocytotoxicity against human HeLa cells assessed as induction of lipid peroxidation-mediated malondialdehyde production at 1.8 uM for 3 hrs followed by 15 J/mc2 irradiation by TBARS assay relative to untreated control. Format: functional.
Series [22] has as its system HeLa. As to the kind of experiment: Photocytotoxicity against human HeLa cells assessed as apoptotic cells at 1.5 uM for 3 hrs followed by 15 J/mc2 irradiation by annexin V/propidium iodide staining-based FACS flow cytometry (Rvb=1.3%). Format: functional.
The test system of series [23] is HeLa. As to the kind of experiment: Photocytotoxicity against human HeLa cells assessed as cell growth arrest at 1.5 uM for 3 hrs followed by 15 J/mc2 irradiation measured 72 hrs after irradiation by resazurin proliferation assay. Format: functional, cell-based. Put shortly: as §4
Series [24] concerns Mus musculus. Description: Toxicity in C57BL/6 mouse bearing mouse B78H1 cells assessed as mortality at 3 umol/kg, iv measured after 1 week. Format: organism-based. Conditions: in vivo, 168 h. Put shortly:
as §7

For series [25], the system named is MCF7. As to the kind of experiment: Cytotoxicity against human MCF7 cells under dark condition after 24 hrs by resazurin proliferation assay. Format: cell-based. Conditions: mcf7, 24 h. In short, it runs like this:
as §5

A further series concerns HUVEC. As to the kind of experiment: Cytotoxicity against HUVEC cells under dark condition after 24 hrs by resazurin proliferation assay. Format: cell-based. The following applies: human.
The test system of series [26] is HepG2. As to the kind of experiment: Cytotoxicity against human HepG2 cells under dark condition after 24 hrs by resazurin proliferation assay. The following applies: hepg2, 24 h. Format: cell-based. In short, it runs like this: as §5
The subject of series [27] is HepG2. Description: Photocytotoxicity against human HepG2 cells treated for 3 hrs followed by 15 J/mc2 irradiation measured 24 hrs after irradiation by resazurin proliferation assay. Format: functional. In short, it runs like this:
as §6

Series [28] has as its system HeLa. Description: Cellular uptake in human HeLa cells assessed as localization to nucleus at 1 uM after 4 hrs by confocal laser microscopy. Format: ADME, cell-based. Put shortly: as §1
The subject of series [29] is HepG2. Description: Cytotoxicity against human HepG2 cells under dark condition at 5 uM after 24 hrs by resazurin proliferation assay. Format: cell-based. Conditions: hepg2, 24 h. In short, it runs like this:
as §5

The nature of series [30]: Cytotoxicity against mouse B78H1 cells under dark condition after 24 hrs by resazurin proliferation assay. Format: cell-based. The following applies: b78h1, 24 h. In short, it runs like this: as §5
Series [31] has as its system HeLa. Description: Induction of apoptosis in human HeLa cells assessed as caspase 3/7 activation at 1.5 uM for 3 hrs followed by 15 J/mc2. Format: functional, cell-based. In short, it runs like this:
as §3

In series [32] the test system is HeLa. Description: Cytotoxicity against human HeLa cells under dark condition after 24 hrs by resazurin proliferation assay. Format: cell-based. Put shortly: as §5
Series [33] concerns MCF7. As to the kind of experiment: Cytotoxicity against human MCF7 cells under dark condition at 5 uM after 24 hrs by resazurin proliferation assay. Format: cell-based. Conditions: mcf7, 24 h. In short, it runs like this:
as §5

The subject of series [34] is HeLa. Description: Cellular uptake in human HeLa cells assessed as localization to cytoplasm at 1 uM after 4 hrs by confocal laser microscopy. Format: ADME, cell-based. In short, it runs like this:
as §1

As to `CCCCCC[n+]1c(/C=C2\C(=O)C(c3ccc(-c4ccc(-c5ccc(C6=C([O-])/C(=C\c7sc8ccccc8[n+]7CCCCCC)C6=O)s5)s4)s3)=C2[O-])sc2ccccc21`, the Activity in the series with HeLa [1] was 8.8%; in the series with HeLa [9], 25.9%. Further, the Drug uptake entry is “Active” with HeLa [2] and “Not Active” in the series on HeLa [8]. In addition, in the series on HeLa [3], the “fold change (FC)” value was 4. Further, the result in the series on HeLa [4], in the series with HeLa [5], in the series with MCF7 [6], with HeLa [7], in the series on MCF7 [10] and in the series with HeLa [11] was Active.
Consider `CCCCCCN1/C(=C/C2=C([O-])C(=C\c3sc4ccccc4[n+]3CCCCCC)/C2=O)Sc2ccccc21`, for which the Activity with HeLa [12] is 9.5%; in the series on HeLa [13], “Toxic”; in [14] it was 80%; in the series with HeLa [16], 80%; with MCF7 [18], 80%; in the series on Mus musculus [19], “Non-toxic”. Also, the Activity entry in series [20] is on record as “Toxic”; in the series on HeLa [22], 3.9%; in the series with Mus musculus [24], “Non-toxic”; in the series on MCF7 [25] it was “Non-toxic”; with HUVEC it was “Non-toxic”; with HepG2 [26], “Non-toxic”. Besides, the Activity in the series on HepG2 [27] is 80%; in the series on HepG2 [29], “Toxic”; in series [30] it was “Non-toxic”; with HeLa [32], “Non-toxic”; in the series on MCF7 [33] it was “Toxic”. Besides, the result with HeLa [15], with HeLa [17], in the series with MCF7 [6], in the series on HeLa [23], in the series with MCF7 [10] and in the series on HeLa [31] was Active. Also, the “fold change (FC)” value in the series with HeLa [21] was 4. The Drug uptake entry in the series on HeLa [28] is recorded as “Not Active”; in the series with HeLa [34], “Active”.
